{"source": "ChEMBL document CHEMBL1134385", "about": "“Flexible estrogen receptor modulators: design, synthesis, and antagonistic effects in human MCF-7 breast cancer cells” (J Med Chem, 2001)", "key": {"MCF7": {"system": "MCF7", "test": "Antiproliferative activity against Human MCF-7 Breast cancer cell line in vitro.", "assay_type": "functional, cell-based", "how_it_was_run": "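MCF-7 cells grown in Eagle's MEM with 10% fetal calf serum and 1% nonessential amino acids, 5% CO2. Seeded at 1.5×10^4 per well, 24 h at 37 °C, then dosed from ethanol stocks over 1 nM-100 μM (vehicle 1% v/v) for 72 h. MTT at 1 mg/mL final, 2 h in the dark, DMSO solubilization, A570. Viability relative to vehicle control; IC50 from triplicate means.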"}, "Estrogen receptor": {"molecular_target": "Estrogen receptor (Homo sapiens, UniProt Q92731+P03372)", "test": "Binding affinity for estrogen receptor.", "assay_type": "protein assay"}}}
{"smiles": "CC/C(=C(\\Cc1ccccc1)c1ccc(OCN(C)C)cc1)c1ccccc1", "values": [{"measurement": "IC50", "setting": "MCF7", "result": 21.7, "unit": "µM"}, {"measurement": "Ki", "setting": "Estrogen receptor", "result": 0.503, "unit": "µM"}]}
